Experimental data of several laboratories.
Compare with care: the assays were run in different laboratories.
Target: 5-hydroxytryptamine receptor 2A (HTR2A, Homo sapiens, UniProt P28223)

SMILES | effect on | action | method | notes | quantity | result
CCCCCNC(=N)N/N=C/c1c[nH]c2ccc(OC)cc12 | cell-free assay | – | – | – | IC50 | 0.127 µM
CN(C)[C@@H]1Cc2ccccc2[C@@H](c2ccccc2)C1 (relative stereo) | inositol phosphate | antagonist | – | – | Kb | 0.46 µM
COc1cc2c3c(c1OC)-c1ccccc1CC3NCC2 (centres unmarked) | ligand displacement | – | radioligand | cell membranes | Ki | 0.925 µM
CC[C@H](C)[C@H](NC(=O)[C@H](CCCNC(=N)N)NC(=O)[C@H](CC(C)C)NC(=O)[C@@H](N)Cc1ccccc1)C(=O)N[C@@H](CCCNC(=N)N)C(=O)N1CCC[C@H]1C(=O)N[C@@H](CCCCN)C(=O)O | cell-free assay | – | radioligand | – | Ki | > 10 µM
c1ccc2c(C3CCNCC3)noc2c1 | ligand displacement | – | radioligand | cell membranes | Ki | 0.271 µM
C[C@H](N)Cn1ccc2cc(F)c(Cl)cc21 | ligand displacement | – | radioligand | cell membranes | Ki | 0.0131 µM
Cc1nc2n(c(=O)c1CCN(C)CCc1c[nH]c3cc(F)ccc13)CCCC2 | ligand displacement | – | radioligand | cell membranes | Ki | 0.0258 µM
COc1cc2c3c(c1OC)-c1cc4c(cc1CC3N(C)CC2)OCO4 (centres unmarked) | calcium signal | antagonist | – | – | Kb | 0.83 µM
Cc1[nH]c2ccccc2c1CCN | ligand displacement | – | radioligand | – | Ki | 7.77 µM
COc1ccccc1N1CCN(CCN(C(=O)C2CCCCC2)c2ccccn2)CC1 | ligand displacement | – | radioligand | cell membranes | Ki | 0.331 µM
CN(C)CCc1c[nH]c2ccccc12 | cell-free assay | – | – | – | Ki | 1.51 µM
OC(c1ccc(F)cc1)C(F)(F)CCN1CCC(O)(c2ccc(Cl)cc2)CC1 (racemic) | cell-free assay | – | radioligand | – | Ki | 1.01 µM
NCCc1c[nH]c2ccc(F)cc12 | ligand displacement | – | radioligand | – | Ki | 3.91 µM
COc1cc2c3c(c1OC)-c1ccccc1C[C@H]3N(C)CC2 | ligand displacement | – | radioligand | cell membranes | Ki | 0.15 µM
